# High-throughput results from PubChem.
# This is a sample that favours compounds with a hit; in the whole collection about 2.2% have one here.
# DNMT1 block – inhibitors of human DNMT1 | DNMT1 molecular beacon, Hinp1I cleavage, fluorescence | 0.83% of 360,000 active | inhibition (reported as % activation of signal), % at 10 µM | P26358 | AID 588458; in the data active = inhibition above about 50%
# STEP block – inhibitors of human striatal-enriched phosphatase STEP; P54829; recombinant STEP, OMFP fluorogenic substrate, fluorescence; inhibition, % at 20 µM; 0.25% of 360,000 active; AID 588621;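 active = inhibition at 20 µM, scaled per plate between control wells, above about 37%, limit read from the data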;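 note: 0% = DMSO with enzyme and substrate and 100% = substrate only without enzyme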
#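 Also added – OMFP at 25 µM · Test system – STEP tyrosine phosphatase · Technique – FITC-channel fluorescence of OMFP product · Schedule – 20 min at room temperature, dark · Evaluation – control-normalized % inhibition with plate pattern correction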
# LMPTP block – LMPTP (human) inhibition; P24666; recombinant LMPTP-A, OMFP fluorogenic substrate, fluorescence intensity; inhibition, % at 20 µM; 0.22% of 360,000 active; AID 651560;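 active = compounds that cut the enzyme signal by at least half of the control window in the single-dose screen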;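 note: plate controls were DMSO wells with enzyme plus substrate for no effect and substrate without enzyme for full effect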
# Target sequence (P24666 whole entry, looked up): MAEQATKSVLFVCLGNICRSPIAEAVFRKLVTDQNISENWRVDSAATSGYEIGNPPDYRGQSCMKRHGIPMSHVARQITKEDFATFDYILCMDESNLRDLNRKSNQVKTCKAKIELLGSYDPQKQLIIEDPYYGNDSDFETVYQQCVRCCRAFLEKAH
#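 Assay system: LMPTP-A, protein tyrosine phosphatase of low molecular weight / Medium: pH 6.0 Bis-Tris buffer with DTT and Triton X-100 / Schedule: 50 min enzyme reaction at room temperature, protected from light / Measured by: endpoint fluorescence intensity from OMFP dephosphorylation / Read-out basis: % inhibition relative to no-enzyme and uninhibited control wells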
# GRK2 aptamer HTS – blocks RNA aptamer binding to human GRK2. bead flow cytometry, FAM-aptamer displacement from GRK2. inhibition of aptamer binding, % at 10 µM. 0.59% of 330,000 active. AID 488847;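 active = inhibition of aptamer binding above 40%, roughly 3 SD of noise, on plates passing a quality check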;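 note: median bead fluorescence of bound FAM aptamer so fluorescent compounds give negative values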
# Scp-1 inhibitor – blocks human Scp-1 phosphatase activity; Recombinant Scp1, phosphopeptide, malachite green phosphate absorbance; inhibition, % at 20 µM; 0.88% of 340,000 active;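 active = inhibition above about 50% at 20 µM, limit read from the data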;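 note: plate controls were DMSO wells with enzyme for no effect and wells lacking enzyme for full effect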
# Target sequence (Q9GZU7 76-261 limits assumed): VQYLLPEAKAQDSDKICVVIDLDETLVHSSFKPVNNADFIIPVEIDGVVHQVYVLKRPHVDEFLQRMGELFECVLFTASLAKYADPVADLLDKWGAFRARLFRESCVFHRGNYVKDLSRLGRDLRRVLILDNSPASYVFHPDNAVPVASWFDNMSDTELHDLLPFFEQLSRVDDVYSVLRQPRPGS
#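 assay system = SCP-1 phosphatase catalytic domain, residues 76-261 | buffer or medium = 50 mM Tris acetate pH 5.5, 0.005% Tween-20, 10 mM MgCl2 | incubation = enzyme reaction 45 min at room temperature, colour 5 min, stabilisation 30 min | signal = Phosphate-binding colour reagent, absorbance read at 630 nm | measure = % inhibition at 20 µM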
# SUMO1 PPI mod – SUMO1-SIM interaction modulation; P63165; SUMO1 binding to a labelled peptide, TR-FRET, 1 h; inhibition, % at 20 µM; 0.33% of 360,000 active; in the data active = inhibition above about 37%
# Target sequence (P63165 whole entry, looked up): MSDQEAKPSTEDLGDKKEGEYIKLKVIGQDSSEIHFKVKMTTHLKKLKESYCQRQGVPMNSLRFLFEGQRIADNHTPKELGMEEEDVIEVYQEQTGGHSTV
# GRK2 CP1 – human GRK2 inhibition confirmation, cherry pick 1; aptamer displacement, % at 10 µM; shares compounds with GRK2 aptamer HTS; bead-bound GRK2, FAM-aptamer displacement, flow cytometry; 4% of 2,000 active;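 active = aptamer displacement above 40%, near three times the noise of non-fluorescent compounds, on plates passing quality checks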;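 note: negative values mostly reflect intrinsic compound fluorescence rather than true enhancement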
# Aptamer quench SP – counter-screen for GRK2 aptamer inhibitors: fluorescent aptamer quenchers; 2,000 tested, under 10 active; fluorescence response (% of DMSO), % at 10 µM; shares compounds with GRK2 aptamer HTS; Carboxyfluorescein RNA aptamer on beads, flow cytometry quenching; stronger effect = lower value;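 active = compounds that quench the bead-bound fluorescent RNA probe, cutting fluorescence to under half of the solvent control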;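 note: counterscreen run without GRK2 so only probe quenching by compound is measured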
# GRK2 confirm 2 – human GRK2 inhibition confirmation, cherry pick 2; shares compounds with GRK2 aptamer HTS; bead-bound GRK2, FAM-aptamer displacement, flow cytometry; inhibition of aptamer binding, % at 10 µM; 360 tested, under 10 active; AID 504782;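 active = inhibition of aptamer binding above 40%, about triple the noise seen with nonglowing compounds, on plates passing quality control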;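 note: negative values mostly come from compounds that fluoresce themselves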
# FAM quench CP2 – aptamer fluorescence quenching in GRK2 counter-screen; fluorescence response vs DMSO, % at 10 µM; AID 588494; shares compounds with GRK2 aptamer HTS; 360 tested, under 10 active; carboxyfluorescein RNA aptamer beads, flow cytometry quenching; stronger effect = lower value;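 active = response vs DMSO under 50%, meaning signal dropped by over half, treated as fluorescence quencher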;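 note: labelled aptamer on streptavidin beads without GRK2 as a quench counter-screen; 100% = bead fluorescence of DMSO wells and lower means quenching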
# * = called active by the depositor; x = no result given.
SMILES,DNMT1 block,STEP block,LMPTP block,GRK2 aptamer HTS,Scp-1 inhibitor,SUMO1 PPI mod,GRK2 CP1,Aptamer quench SP,others
O=C(Nc1ccccc1)c1cc(C2CCCCN2S(=O)(=O)Cc2cccc(C(F)(F)F)c2)on1 (stereo unspecified),-5,4,2,x,x,4,x,x,
CN(C)CCCN(C(=O)c1ccc(S(=O)(=O)N2CCCCC2)cc1)c1nc2cc3c(cc2s1)OCO3,-2,2,-3,15,2,-3,-14,101,
Cc1ccoc1C(=O)NCCNC(=O)c1occc1C,1,1,-1,3,6,7,x,x,
Cc1ccc(-c2cccc(C3CC=CC4C3C(=O)N(Cc3ccccc3)C4c3cc(C)ccc3F)c2)cc1 (stereo unspecified),13,3,6,4,-6,3,1,102,
NNC(=O)c1sc2cc(C(F)(F)F)cnc2c1-c1cccnc1,5,-2,1,41*,4,-3,2,112,
O=C1/C(=C\c2ccco2)SC(=S)N1c1ccccc1,0,0,1,9,-7,-6,x,x,
O=C(Nc1ccc2c(c1)nc1n2CCN(C2CCCCC2)C1)c1ccco1,-8,-1,16,x,-1,-5,x,x,
CC(C)c1nc2sc3c(=O)[nH]cnc3c2c2c1CCC2,-4,-2,-1,4,0,29,x,x,
Cc1ccc(NC(=O)CSc2nc3cc(C(=O)NCC4CCCO4)ccc3c(=O)n2CC2CCCO2)cc1 (stereo unspecified),-1,-2,-1,x,x,-4,x,x,
COC(=O)c1noc(C)c1-c1ccnn1C(=O)c1ccc(C)cc1,-1,1,0,97*,-12,2,0,46*,
CCC(=O)NCCc1nc2cc(NC(=O)Nc3ccccc3)ccc2n1C,0,-3,-1,6,-1,4,-10,96,
O=C(Nc1ccc2c(c1)OCO2)Nc1ccc(Cl)cc1Cl,-5,5,-1,92*,-9,-1,-5,94,
CC(=O)N1CCc2c(sc(NC(=O)CCS(=O)(=O)c3ccc(C)cc3)c2C#N)C1,-2,2,0,0,0,-5,x,x,GRK2 confirm 2=24;FAM quench CP2=100
Cc1ccc(OCCSc2cc(C)nc(N)n2)cc1,1,-2,-1,84*,-2,1,-2,100,
Cc1ccc(NC(=O)C2C3CCC(O3)C2C(=O)O)cc1Cl (stereo unspecified),-2,0,0,3,-1,1,x,x,
Cc1cc(C)c(S(=O)(=O)c2c(C)cccc2C)c(Cl)n1,-2,-1,-1,81*,5,1,-1,100,
CCCCCc1cccnc1,1,0,-1,64*,-1,2,-1,96,
CC(NC(=O)c1ccc(C(C)(C)C)cc1)C(c1cccs1)N1CCOCC1 (stereo unspecified),-1,0,1,53*,1,2,x,x,GRK2 confirm 2=5;FAM quench CP2=102
C[n+]1c2n(c3ccccc31)N=C(c1cc(C(C)(C)C)c(O)c(C(C)(C)C)c1)CS2,4,2,2,64*,9,-13,-1,101,
O=C(O)c1cccc(-c2csc(C(O)c3cccc(Cl)c3)n2)c1 (stereo unspecified),3,4,0,x,x,10,x,x,
Cc1ccc(N(CN2CCCC2=O)C(=O)c2ccccc2)cc1,-1,2,-1,67*,-3,3,1,99,
O=C(O)C1C2CCC(C2)C1C(=O)NCc1ccccn1 (stereo unspecified),1,10,-2,0,-4,-1,x,x,
OC(c1ccc(F)c(F)c1)c1nc(-c2cc(F)cc(F)c2)cs1 (stereo unspecified),14,-1,2,x,x,-6,x,x,
CCN(CC)CCCNC(=O)CNC(=O)c1nn(-c2ccc(OC)cc2)c(=O)c2ccccc12,-1,4,-1,0,-4,-11,x,x,
CCOc1ccc(NC(=O)CN(C)C(=O)COc2cccc3c2OC(C)(C)C3)cc1OCC,-5,-1,-1,98*,4,3,0,96,
SMILES,DNMT1 block,STEP block,LMPTP block,GRK2 aptamer HTS,Scp-1 inhibitor,SUMO1 PPI mod,GRK2 CP1,Aptamer quench SP,others
COCCNC(=O)C1(C)CCCN(C(=O)c2cccc(Cl)c2)C1 (stereo unspecified),-2,0,-1,x,x,1,x,x,
CSc1nnc(-c2ccncc2)n1/N=C/c1cn(-c2ccccc2)nc1-c1ccc(Cl)cc1,6,-2,2,0,11,8,x,x,
COc1cccc(-c2nnc(NC(=O)c3ccc(Cl)s3)o2)c1,0,2,0,52*,-16,6,-2,97,
COc1ccc(C(=O)N/N=C/c2cc(Br)ccc2O)cc1OC,3,-2,1,1,-7,-22,x,x,
OC1CCC2CN3CCc4c([nH]c5ccccc45)C3CC2C1 (stereo unspecified),-8,-4,4,x,x,-17,x,x,
Cc1ccc(C)c(C(Nc2ccccc2)c2ccc3ccc(C)nc3c2O)c1 (stereo unspecified),x,x,2,x,x,-3,x,x,
Fc1ccc(-c2nc3c4ccccc4ccn3c2Cc2ccsc2)cc1,-6,-2,2,x,x,1,x,x,
Cn1c(CCNC(=O)c2ccccc2)nc2cc(NC(=O)C3CCCCC3)ccc21,3,-4,-2,1,-8,6,-8,99,
O=C(COc1ccc(S(=O)(=O)N2CCCC2)cc1)NCc1ccco1,18,3,0,0,26,2,x,x,
O=C(Nc1cccc(S(=O)(=O)N2CCCCCC2)c1)c1ccc2c(c1)OCO2,7,0,2,2,-15,13,x,x,
CC(C)(C)n1nnnc1C(c1ccccc1)N1CCN(CCN2CCOCC2)CC1 (stereo unspecified),x,x,-1,x,x,4,x,x,
Cc1nnc(C)c2c(C)n(Cc3ccc4c(c3)OCO4)c(C)c12,10,1,6,64*,3,-6,-13,93,
Cc1cccc(C)c1NC(=S)NNc1ncc(C(F)(F)F)cc1Cl,-3,2,0,48*,-2,4,-1,99,
CN(Cc1nc2ccccc2c(=O)[nH]1)C(=O)c1cccc(S(=O)(=O)N2CCc3ccccc32)c1,-2,1,1,0,3,4,x,x,
